Consider seven molecules from ChEMBL document CHEMBL1123756, “Cardiotonic agents. 5. 1,2-Dihydro-5-[4-(1H-imidazol-1-yl)phenyl]-6-methyl-2-oxo-3- pyridinecarbonitriles and related compounds. Synthesis and inotropic activity” (J Med Chem, 1987).

In assay [1] the test system is Canis familiaris. Put plainly: Mean arterial blood pressure (MABP) in an acutely instrumented anesthetized dog model at 0.03 mg/kg intravenous dose. The assay is classed as functional, Canis lupus familiaris. In outline:
(§1)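 Adult mongrel dogs of either sex, anesthetized with pentobarbital 35 mg/kg IV and maintained by infusion at 5 mg/kg per h. Control data collected for 30 min. Drug given IV in saline (or dilute HCl/NaOH diluted with saline), 0.1 mL/kg over 1 min. Ascending doses, usually half-log apart, 10-30 min between doses, one compound per dog. Recorded LV dP/dtmax, heart rate and aortic pressure as % change from control.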

The subject of assay [2] is Canis familiaris. Nature of the assay: Heart rate (HR) in an acutely instrumented anesthetized dog model at […] intravenous dose. The format is functional, Canis lupus familiaris.
Assay [3] relates to Canis familiaris. Put plainly: Heart rate (HR) in an acutely instrumented anesthetized dog model at 0.1 mg/kg intravenous dose. The assay is classed as functional, Canis lupus familiaris. In outline: as §1
Assay [4] has as its system Canis familiaris. Put plainly: Myocardial contractility in an acutely instrumented anesthetized dog model at 0.001 mg/kg intravenous dose. The format is functional, Canis lupus familiaris, Myocardium. In outline: as §1
The subject of assay [5] is Canis familiaris. Nature of the assay: Heart rate (HR) in an acutely instrumented anesthetized dog model at 0.03 mg/kg intravenous dose. The format is functional, Canis lupus familiaris. In outline: as §1
The subject of assay [6] is Canis familiaris. Nature of the assay: Mean arterial blood pressure (MABP) in an acutely instrumented anesthetized dog model at 1 mg/kg intravenous dose. The format is functional, Canis lupus familiaris. In outline:
as §1

Assay [7] concerns Canis familiaris. Put plainly: Mean arterial blood pressure (MABP) in an acutely instrumented anesthetized dog model at 0.01 mg/kg intravenous dose. The format is functional, Canis lupus familiaris. In outline: as §1
The subject of assay [8] is Canis familiaris. Nature of the assay: Heart rate (HR) in an acutely instrumented anesthetized dog model at 0.01 mg/kg intravenous dose. The format is functional, Canis lupus familiaris. In outline:
as §1

Assay [9] deals with Canis familiaris. Nature of the assay: Mean arterial blood pressure (MABP) in an acutely instrumented anesthetized dog model at 0.1 mg/kg intravenous dose. The format is functional, Canis lupus familiaris. In outline: as §1
The test system of assay [10] is Canis familiaris. Nature of the assay: Change from control in mean arterial blood pressure (MABP) in an acutely instrumented anesthetized dog model at […] intravenous dose.
The subject of assay [11] is Canis familiaris. Put plainly: Myocardial contractility in an acutely instrumented anesthetized dog model at […] intravenous dose. The format is functional, Canis lupus familiaris, Myocardium.
The test system of assay [12] is Canis familiaris. Nature of the assay: Myocardial contractility in an acutely instrumented anesthetized dog model at 1 mg/kg intravenous dose. The assay is classed as functional, Canis lupus familiaris, Myocardium. In outline:
as §1

For assay [13], the system named is Canis familiaris. Put plainly: Myocardial contractility in an acutely instrumented anesthetized dog model at 0.03 mg/kg intravenous dose. The assay is classed as functional, Canis lupus familiaris, Myocardium. In outline: as §1
For assay [14], the system named is Canis familiaris. Put plainly: Myocardial contractility in an acutely instrumented anesthetized dog model at 0.01 mg/kg intravenous dose. The format is functional, Canis lupus familiaris, Myocardium. As to conditions: dose 0.1 mg/kg, in the assay text read “0.1 mg/kg” for “0.01 mg/kg”. In outline: as §1
Assay [15] has as its system Canis familiaris. Nature of the assay: Heart rate (HR) in an acutely instrumented anesthetized dog model at 1 mg/kg intravenous dose. The format is functional, Canis lupus familiaris. In outline: as §1
The subject of assay [16] is Canis familiaris. Put plainly: Heart rate (HR) in an acutely instrumented anesthetized dog model at 0.003 mg/kg intravenous dose. The assay is classed as functional, Canis lupus familiaris. In outline:
as §1

Assay [17] deals with Canis familiaris. Put plainly: Mean arterial blood pressure (MABP) in an acutely instrumented anesthetized dog model at 0.003 mg/kg intravenous dose. The format is functional, Canis lupus familiaris. In outline:
as §1

The subject of assay [18] is Canis familiaris. Nature of the assay: Heart rate (HR) in an acutely instrumented anesthetized dog model at 0.001 mg/kg intravenous dose. The format is functional, Canis lupus familiaris. In outline:
as §1

In assay [19] the test system is Canis familiaris. Put plainly: Myocardial contractility in conscious dog model after 34-40 minutes at […] oral administration, activity >3 hr (p<0.05). The assay is classed as functional, Canis lupus familiaris, Myocardium.
For assay [20], the system named is Canis familiaris. Nature of the assay: Myocardial contractility in conscious dog model after 34-40 minutes at 1 mg/kg oral administration, activity >4 hr. The assay is classed as functional, Canis lupus familiaris, Myocardium. In outline: (§2)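 Conscious, fasted adult mongrel dogs with surgically implanted devices for ECG, aortic pressure and flow, and LV pressure. Drug given by gavage as a solution or suspension, in single or multiple doses. Contractility recorded as % increase 34-40 min after dosing, with duration of response noted. Mean ± SEM; Student's t test, p < 0.05.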

Assay [21] has as its system Canis familiaris. Nature of the assay: Mean arterial blood pressure (MABP) in an acutely instrumented anesthetized dog model at 0.001 mg/kg intravenous dose. The assay is classed as functional, Canis lupus familiaris. In outline: as §1
In assay [22] the test system is Canis familiaris. Put plainly: Myocardial contractility in conscious dog model after 34-40 minutes at 0.1 mg/kg oral administration, range 5-10. The assay is classed as functional, Canis lupus familiaris, Myocardium. In outline:
as §2

The test system of assay [23] is Canis familiaris. Nature of the assay: Myocardial contractility in conscious dog model after 34-40 minutes at 1 mg/kg oral administration, activity 3-4 hr (p<0.05). The format is functional, Canis lupus familiaris, Myocardium. In outline:
as §2

Where [24] appears, read: dose 0.01 mg/kg, in the assay text read “0.01 mg/kg” for “0.001 mg/kg”.

Regarding `Cc1nc(O)c(N)cc1-c1ccc(-n2ccnc2)cc1`, the “MABP % change from control” value in [1] stood at 1. Moreover, the HR change from control is 21.5% in assay [2]; 18% in assay [3]; 12% in assay [5]; -1.5% in assay [8]; 22% in assay [15]. The “Change from Control (LV dp/dt)” value stood at 24.5% in assay [4] (setting [24]); 125.5% in assay [11]; 105.5% in assay [12]; 80.5% in assay [13]; 134.5% in assay [14]. Also, the MABP change from control in assay [6] is -27.5%; in assay [7] it was 0.5%; in assay [9], -5%; in [10] it was -17.5%.
As for `Cc1nc(O)c(C#N)cc1-c1ccc(-n2ccnc2)cc1`, the “MABP % change from control” value in [1] is reported as -2.2. The HR change from control came to 34.7% in assay [3]; 3% in assay [16]; 14% in assay [5]; 1% in assay [18]; 4.5% in assay [8]. For the same molecule, the “Change from Control (LV dp/dt)” value in assay [4] is on record as 4.5%; in [4] (setting [24]) it was 50.3%; in assay [13], 122.7%; in assay [14], 154%. The MABP change from control in [17] was 1.7%; in assay [7], 0.75%; in [9], -9.7%. In addition, the Increase contractility in assay [19] is on record as 35%; in assay [20], 75%; in assay [22] it was 10%. Moreover, the MABP in assay [21] is given as -1.
For `Cc1nc(O)ccc1-c1ccc(-n2ccnc2)cc1`, the “MABP % change from control” value in assay [1] is on record as -2. Moreover, the HR change from control amounted to 26% in [2]; 17% in assay [3]; 9% in assay [5]; 3% in assay [8]; 29% in assay [15]. Further, the “Change from Control (LV dp/dt)” value in assay [4] (setting [24]) is 36%; in [11], 121%; in assay [12] it was 122%; in assay [13], 85%; in [14] it was 109%. For the same molecule, the MABP change from control in [6] is -19.5%; in assay [7], -2.5%; in assay [9], -9.5%; in [10], -20%.
Take `Cc1c(-c2ccc(-n3ccnc3)cc2)cc(C#N)c(=O)n1C`: the “MABP % change from control” value in assay [1] came to 1. The HR change from control amounted to 2% in assay [2]; 3% in assay [3]; 0% in assay [5]; 1% in assay [8]; 3% in assay [15]. For the same molecule, the “Change from Control (LV dp/dt)” value in assay [4] (setting [24]) is reported as 8%; in assay [11] it was 18%; in [12], 39%; in [13], 10%; in [14], 16%. The MABP change from control in assay [6] stood at 0.5%; in assay [7], 2%; in assay [9], 2%; in assay [10], 1.5%.
With `Cc1nc(O)c(C#N)c(C)c1-c1ccc(-n2ccnc2)cc1`, in assay [1], the “MABP % change from control” value was -6. Further, the HR change from control in [2] was determined as 16%; in assay [3] it was 15%; in assay [5], 2%; in [8], 1%; in [15] it was 26%. For the same molecule, the “Change from Control (LV dp/dt)” value is on record as 21% in assay [4] (setting [24]); 160% in assay [11]; 135% in [12]; 86% in [13]; 137% in assay [14]. Moreover, the MABP change from control in [6] is -49%; in assay [7] it was 0%; in [9], -17.5%; in assay [10], -35%.
Take `Cc1c(-c2ccc(-n3ccnc3)cc2)cnc(O)c1C#N`: the “MABP % change from control” value in assay [1] turned out to be 4.7. The HR change from control in assay [2] was 7.5%; in assay [3], 4.5%; in [5], 2%; in [8], -0.5%; in assay [15], 19.5%. In addition, the “Change from Control (LV dp/dt)” value in assay [4] (setting [24]) was 2.5%; in assay [11] it was 54%; in assay [12] it was 125.5%; in assay [13], 12%; in [14], 21%. Also, the MABP change from control in assay [6] was -2.5%; in assay [7], 1.5%; in assay [9], 5.5%; in [10], 9.7%.
On to `Cc1[nH]c(=O)c(C#N)cc1-c1ccncc1` [MILRINONE], for which, in [1], the “MABP % change from control” value is -8. Besides, the HR change from control in assay [2] stood at 39.2%; in assay [3], 27%; in assay [5], 13.5%; in assay [8] it was 3%; in [15] it was 48.5%. Also, the “Change from Control (LV dp/dt)” value in [4] (setting [24]) is on record as 30.5%; in assay [11], 142.5%; in assay [12], 148.5%; in assay [13] it was 77.5%; in assay [14], 113%. Also, the MABP change from control is -36.9% in assay [6], -2% in assay [7], -13% in [9] and -19.9% in assay [10]. Besides, the Increase contractility in [23] stood at 45%.
